Measured values published in ChEMBL document CHEMBL3779886, “Cassane Diterpenoids from the Pericarps of Caesalpinia bonduc” (J Nat Prod, 2016).
Calls of active or inactive are those of the source.

How the values were obtained:
Format in all cases: functional, cell-based
SH-SY5Y [1] = assay: Neuroprotective activity against H2O2-induced toxicity in human SH-SY5Y cells assessed as cell viability at 1 to 10 uM pretreated for 2 hrs followed by H2O2 addition measured after 24 hrs by MTT assay
Summary of the method: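 High-passage SH-SY5Y cells (ATCC), 37 °C, 5% CO2. Pretreatment for 2 h with compound at 1 or 10 μM, or N-acetylcysteine 300 μM, then 100 μM H2O2 for 24 h. Viability by MTT (0.5 mg/mL final, 4 h, 37 °C), DMSO solubilization, absorbance 490 nm. Means ± SD, one-way ANOVA, p < 0.05.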

SH-SY5Y [2] = assay: Neuroprotective activity against OGD-induced toxicity in human SH-SY5Y cells assessed as cell viability at 1 to 10 uM pretreated for 2 hrs followed by OGD induction for 1 hr measured after 24 hrs by MTT assay
Summary of the method: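 SH-SY5Y cells (high passage, ATCC) kept at 37 °C, 5% CO2. Pretreated with compound for 2 h, then OGD exposure (1 mg/mL as printed) for 1 h, followed by 24 h normal culture. Glucose-fed cells under normal conditions served as controls. MTT 0.5 mg/mL final, 4 h, 37 °C; DMSO; A490. Means ± SD, one-way ANOVA.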

SH-SY5Y [3] = assay: Neuroprotective activity against amyloid beta(25 to 35)-induced toxicity in human SH-SY5Y cells assessed as cell viability at 1 to 10 uM pretreated for 2 hrs followed by protein addition measured after 24 hrs by MTT assay
Summary of the method: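 Cells: high-passage SH-SY5Y (ATCC), 37 °C, 5% CO2. 2 h pretreatment with compound at 1 or 10 μM, or EGCG 10 μM, then 10 μM Aβ25−35 for 24 h with compound still present. MTT at 0.5 mg/mL final for 4 h, 37 °C; DMSO dissolution; read at 490 nm. Means ± SD, one-way ANOVA, p < 0.05.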

Measured: Activity

C=C1c2ccoc2C[C@H]2[C@H]1CC[C@@]1(O)C(C)(C)[C@H](OC(C)=O)[C@H](OC(C)=O)[C@H](OC(C)=O)[C@]21C
inactive: all assays above

COC(=O)[C@@H]1c2ccoc2C[C@H]2[C@H]1[C@@H](O)[C@H](OC(C)=O)[C@@]1(O)C(C)(C)CC[C@H](O)[C@]21C
inactive: all assays above

COC(=O)[C@@H]1c2ccoc2C[C@H]2[C@H]1[C@@H](OC(C)=O)[C@H](OC(C)=O)[C@@]1(O)C(C)(C)CCC[C@]21C
inactive: all assays above

CC(=O)O[C@@H]1[C@@H]2[C@H](Cc3occc3[C@@]2(C)O)[C@@]2(C)[C@@H](OC(C)=O)C[C@H](C)[C@@]3(C)O[C@@]23[C@H]1OC(C)=O
inactive: all assays above

CC(=O)O[C@@H]1[C@@H]2[C@H](Cc3occc3[C@@]2(C)O)[C@@]2(C)[C@@H](OC(C)=O)CC(C)=C(C)[C@]2(O)[C@H]1OC(C)=O
inactive: all assays above

COC(=O)[C@@H]1c2ccoc2C[C@H]2[C@H]1[C@@H](OC(C)=O)[C@H](OC(C)=O)[C@@]1(O)C(C)(C)CC[C@H](O)[C@]21C
inactive: all assays above

COC(=O)[C@@H]1c2ccoc2C[C@H]2[C@H]1[C@@H](O)[C@H](OC(C)=O)[C@@]1(O)C(C)(C)CCC(=O)[C@]21C
inactive: all assays above

C=C1c2ccoc2C[C@H]2[C@H]1[C@@H](OC(C)=O)[C@H](OC(C)=O)[C@@]1(O)C(C)(C)CCC(=O)[C@]21C
inactive: all assays above

COC(=O)[C@@H]1c2ccoc2C[C@H]2[C@H]1[C@@H](OC(C)=O)[C@H](O)[C@@]1(O)C(C)(C)CCC(=O)[C@]21C
inactive: all assays above
